Reference: paper PMC4834983 (Journal of medicinal chemistry, 2015)

How the values were obtained:
[1] = tested on: U373MG cells; experiment: CyQuant cell proliferation assay; assay type: cell-based; details: Homo sapiens, U373 MG, 72 h, read-out: IC50 cell proliferation U373MG
In short: (§1)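 CyQuant DNA-dye proliferation assay on cultured cells after 72 h exposure to test compound. Viability expressed relative to DMSO-treated control cells.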

[2] = tested on: U251MG cells; experiment: BrdU incorporation assay; assay type: cell-based, human; details: 5 μM, at 24 h
In short: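 U251MG cells on glass coverslips exposed to DMSO or 5 μM test compound for 3–24 h. BrdU (10 micromolar) added for the final 2 h. Fixed in 4% paraformaldehyde for 10 min, stained with anti-BrdU antibody and counterstained with DAPI. Imaged by fluorescence microscopy, and cells counted.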

[3] = tested on: pErk1/2MAPK; experiment: Immunoblotting, U251MG glioma cells; assay type: cell-based, human; details: 5 μM
In short: (§2)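 U251MG cells given 5 μM test compound for 0–24 h. Whole-cell lysates of equal total protein immunoblotted for pErk1/2, Erk1/2, pS-Akt, Akt, pJAK2, JAK2, SOCS3 and PTP1B, with β-actin or GAPDH as loading reference.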

[4] = tested on: Stat3; experiment: Stat3 DNA-binding activity/EMSA of nuclear extracts from treated glioma cells; assay type: cell-based, human; details: 5 μM, glioma cells, EMSA
[5] = target: T1, Stat1:Stat1 (Mus musculus, UniProt P42225); experiment: Cell-free EMSA, EGF-stimulated NIH3T3/hEGFR nuclear extracts; assay type: biochemical; details: 5 μM, 30 min pre-incubation
T1 sequence (P42225 2-749 limits assumed): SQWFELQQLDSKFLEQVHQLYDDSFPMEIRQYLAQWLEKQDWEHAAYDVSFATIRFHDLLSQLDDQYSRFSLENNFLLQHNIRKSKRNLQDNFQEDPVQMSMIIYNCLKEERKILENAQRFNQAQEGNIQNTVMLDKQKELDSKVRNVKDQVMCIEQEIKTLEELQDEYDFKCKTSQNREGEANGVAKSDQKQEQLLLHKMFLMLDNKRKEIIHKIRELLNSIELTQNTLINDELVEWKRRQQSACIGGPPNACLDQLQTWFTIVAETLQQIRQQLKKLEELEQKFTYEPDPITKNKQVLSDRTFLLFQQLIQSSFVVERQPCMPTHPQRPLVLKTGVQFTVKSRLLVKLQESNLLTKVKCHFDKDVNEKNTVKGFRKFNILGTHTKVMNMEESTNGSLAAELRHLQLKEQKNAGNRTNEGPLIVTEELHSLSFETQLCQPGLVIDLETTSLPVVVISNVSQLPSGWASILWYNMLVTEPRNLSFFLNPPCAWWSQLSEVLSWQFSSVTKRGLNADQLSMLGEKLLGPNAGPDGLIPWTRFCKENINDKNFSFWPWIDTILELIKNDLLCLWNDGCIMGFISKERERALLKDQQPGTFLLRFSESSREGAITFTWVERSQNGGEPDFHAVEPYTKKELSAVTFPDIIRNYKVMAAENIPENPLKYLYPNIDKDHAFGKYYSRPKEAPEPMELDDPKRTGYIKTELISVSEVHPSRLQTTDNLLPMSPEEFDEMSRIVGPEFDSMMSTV
In short: (§3)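 Nuclear extracts from EGF-stimulated NIH3T3/hEGFR fibroblasts, containing active Stat1, Stat3 and Stat5, preincubated with 5 μM test compound for 30 min at room temperature. Then incubated 30 min with 32P-labelled probe before EMSA: hSIE (Stat1/Stat3 binding) or MGFe (bovine β-casein element; Stat1/Stat5 binding). STAT:DNA bands quantified as percent of control.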

[6] = target: Stat3:Stat3 (Mus musculus, UniProt P42227); experiment: Cell-free EMSA, nuclear extracts pre-incubated with compound, hSIE probe; assay type: biochemical
[7] = tested on: U251MG cells; experiment: Scratch assay for migration; assay type: cell-based, human; details: 5 μM, 19-h treatment
In short: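 Sub-confluent U251MG monolayers wounded with pipette tips and treated once with test compound (0–5 μM) or DMSO vehicle. Cells allowed to migrate into the denuded area over 19 h, then imaged by microscopy at 10×.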

[8] = tested on: Stat5:Stat5; experiment: Cell-free EMSA, EGF-stimulated NIH3T3/hEGFR nuclear extracts, MGFe probe; assay type: biochemical, mouse; details: 5 μM, 30 min pre-incubation
In short: as §3

[9] = tested on: pStat5; experiment: Immunoblotting, EGF-stimulated NIH3T3/hEGFR fibroblasts; assay type: cell-based, mouse; details: 5 μM pre-treatment
In short: (§4)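 NIH3T3/hEGFR fibroblasts pretreated with or without 5 μM test compound for 3 h, then stimulated with 1 μg/ml EGF for 12 min. Whole-cell lysates, equal total protein, immunoblotted for pStat1/Stat1, pStat5/Stat5 and pErk1/2/Erk1/2.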

[10] = tested on: G10 cells; experiment: Growth of glioma patient-derived xenograft cells in vitro; assay type: cell-based; details: Homo sapiens, read-out: inhibitory activity against growth of G10 cells
[11] = Body weights and signs of toxicity in tumor-bearing mice; assay type: in vivo; details: 2 mg/kg, oral gavage, 33 days
[12] = tested on: U251MG subcutaneous tumor xenografts; experiment: Subcutaneous glioma xenograft tumor growth; assay type: in vivo, mouse; details: 2 mg/kg, oral gavage, 33 days
In short: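 Female athymic nude mice, 4 weeks old, injected subcutaneously in the left flank with 7.3 ×10^6 U251MG cells in PBS/matrigel. At 20 days (tumours 170–250 mm3), mice grouped by matched mean tumour size. Dosed 2 mg/kg by oral gavage in 1% DMSO vehicle, three times weekly, for 33 days. Caliper volumes (V = 0.52 × a2 × b) and body weights recorded; paired t test against vehicle.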

[13] = tested on: MCF-7 cells; experiment: CyQuant cell proliferation assay; assay type: cell-based; details: Homo sapiens, MCF7, 72 h, read-out: IC50 cell proliferation MCF-7
In short: as §1

[14] = tested on: SF295 cells; experiment: CyQuant cell proliferation assay; assay type: cell-based; details: Homo sapiens, SF-295, 72 h, read-out: IC50 cell proliferation SF295
In short: as §1

[15] = tested on: suppressors of cytokine signaling (SOCS)3; experiment: Immunoblotting, U251MG glioma cells; assay type: cell-based, human; details: 5 μM
In short: as §2

[16] = tested on: U251MG cells; experiment: Immunofluorescence staining/confocal microscopy of mitosis; assay type: cell-based, human; details: 15 h treatment
In short: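 U251MG cells on coverslips synchronised by double thymidine block (2 mM) and released for 9 h. Then given DMSO, 100 nM paclitaxel or 8 μM test compound for 15 h. Fixed in 4% paraformaldehyde, permeabilised with 0.1% digitonin and blocked in 0.2% BSA. Stained with anti-β-tubulin (1:350) and anti-MAP1B (1:300) for 1 h at room temperature, then fluorescent secondaries and DAPI; confocal imaging.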

[17] = tested on: pStat1; experiment: Immunoblotting, EGF-stimulated NIH3T3/hEGFR fibroblasts; assay type: cell-based, mouse; details: 5 μM pre-treatment
In short: as §4

[18] = tested on: G22 cells; experiment: Growth of glioma patient-derived xenograft cells in vitro; assay type: cell-based; details: Homo sapiens, read-out: inhibitory activity against growth of G22 cells
[19] = tested on: NIH3T3 cells; experiment: Colony survival assay; assay type: cell-based, mouse; details: 2.5 μM or less
In short: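 Cells seeded as single cells at 250 per well and treated once the next day with test compound (0–5 μM) for 72 h. Grown until large colonies were visible: 1 week for NIH3T3, 2 weeks for U251MG. Colonies stained with crystal violet for 4 h and counted.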

Stat3:Stat3, sequence (P42227 2-770 limits assumed): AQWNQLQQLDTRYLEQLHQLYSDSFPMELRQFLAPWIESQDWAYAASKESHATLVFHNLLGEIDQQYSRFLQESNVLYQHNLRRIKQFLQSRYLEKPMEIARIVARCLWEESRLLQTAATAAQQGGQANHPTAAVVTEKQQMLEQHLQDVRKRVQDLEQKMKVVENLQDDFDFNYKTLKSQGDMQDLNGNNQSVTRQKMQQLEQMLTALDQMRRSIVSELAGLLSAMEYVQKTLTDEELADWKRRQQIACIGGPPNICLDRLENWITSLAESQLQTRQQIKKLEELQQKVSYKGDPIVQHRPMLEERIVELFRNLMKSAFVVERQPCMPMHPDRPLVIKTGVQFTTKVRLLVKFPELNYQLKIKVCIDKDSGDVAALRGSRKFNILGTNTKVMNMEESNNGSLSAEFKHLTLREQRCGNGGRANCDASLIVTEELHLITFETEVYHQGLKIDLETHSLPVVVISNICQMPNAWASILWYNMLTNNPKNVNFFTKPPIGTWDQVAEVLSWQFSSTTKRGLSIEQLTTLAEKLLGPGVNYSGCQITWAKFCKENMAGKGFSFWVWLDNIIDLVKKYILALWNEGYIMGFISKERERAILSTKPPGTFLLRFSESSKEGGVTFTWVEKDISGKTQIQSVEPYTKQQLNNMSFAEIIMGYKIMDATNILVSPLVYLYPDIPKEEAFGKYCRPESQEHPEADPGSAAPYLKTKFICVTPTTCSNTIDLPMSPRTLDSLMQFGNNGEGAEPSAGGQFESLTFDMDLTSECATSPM

SMILES: C/C=C(\C)C(=O)OCC1=C2/C(=C\[C@@]3(C)CC[C@](O)(O3)[C@H](C)C[C@@H]2O)OC1=O [Compound 22]
- IC50 [1]: 6.6 to 8.2 µM
- cell proliferation measured by BrdU incorporation [2]: significantly impaired
- effect on pErk1/2MAPK levels [3]: no effects
- effect on Stat3 DNA-binding activity in treated tumor cells [4]: strongly inhibited
- effect on Stat1:Stat1 activity, cell-free EMSA [5]: weak effects
- Stat3:Stat3/DNA-binding activity (complexation), cell-free EMSA ([6]; 5 μM, 30 min pre-incubation, NIH3T3/v-Src nuclear extracts): diminished
- Stat3:Stat3/DNA complexation in the presence of Cys ([6]; in the presence of 50 μM Cys): strongly inhibited
- migration into the denuded area [7]: slowed migration
- effect on Stat5:Stat5 activity, cell-free EMSA [8]: weak effects
- effect on EGF-stimulated pStat5 levels [9]: no effect
- inhibition at 5 µM [10]: 45 to 60%
- body weights or obvious signs of toxicity [11]: No significant changes
- growth of subcutaneous U251MG xenografts [12]: inhibited growth
- IC50 [13]: 4.8 to 9.6 µM
- IC50 [14]: 7.4 to 18.3 µM
- effect on SOCS3 levels [15]: no effects
- chromatid structures and sister-chromatids segregation (mitosis) [16]: caused defects
- effect on EGF-stimulated pStat1 levels [17]: no effect
- inhibition at 5 µM [18]: 45 to 60%
- effects on NIH3T3 colony numbers [19]: moderate or none
